Measurements: ChEMBL document CHEMBL4196179, “Synthesis and Pharmacological Evaluation of Noscapine-Inspired 5-Substituted Tetrahydroisoquinolines as Cytotoxic Agents” (J Med Chem, 2018)
The source made the active and inactive calls. No cut-off for these calls is given here.

Key:
MCF7 [1] = test: Cell cycle arrest in human MCF7 cells assessed as increase in accumulation at G2/M phase at 10 uM after 18 hrs by Hoechst 33342 staining based FACS analysis relative to control; format: functional
Method in brief: (§1)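 Cells seeded 48 h beforehand, treated 18 h with test compounds at 10 µM or vincristine at 100 nM, then trypsinised and stained with Hoechst 33342 for 60 min; FACS read at 450 nm; % G2/M increase calculated relative to 0.1% DMSO vehicle; mean ± SEM of three independent experiments.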

PANC-1 [2] = test: Cell cycle arrest in human PANC1 cells assessed as increase in accumulation at G2/M phase at 10 uM after 18 hrs by Hoechst 33342 staining based FACS analysis relative to control; format: functional; method in brief: as §1
[3] = Binding affinity to recombinant P-gp cys-less mutant (unknown origin) in proteoliposomes assessed as increase in ATP hydrolysis rate after 40 mins by colorimetric assay; parameters: species or system Homo sapiens
Method in brief: (§2)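 P-gp expressed in High-Five insect cells via recombinant baculovirus, IMAC-purified and reconstituted into proteoliposomes; 0.1-0.5 µg incubated with 2 mM ATP and drug at 10^-9 to 10^-4 M for 40 min at 37 °C; liberated Pi measured colorimetrically; EC50 and extent of stimulation from dose-response fit against drug-free basal activity.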

PANC-1 [4] = test: Cell cycle arrest in human PANC1 cells assessed as accumulation at G1 phase at 10 uM after 18 hrs by Hoechst 33342 staining based FACS analysis (reference value: 70.7%); format: functional
PANC-1 [5] = test: Cell cycle arrest in human PANC1 cells assessed as accumulation at S phase at 10 uM after 18 hrs by Hoechst 33342 staining based FACS analysis (reference value: 11.1%); format: functional
PANC-1 [6] = test: Cell cycle arrest in human PANC1 cells assessed as accumulation at G2/M phase at 10 uM after 18 hrs by Hoechst 33342 staining based FACS analysis (reference value: 13.7%); format: functional
Sus scrofa = organism: Sus scrofa; test: Inhibition of pig tubulin polymerization assessed as Vmax of tubulin polymerization at 10 uM after 60 mins turbidimetric analysis (reference value: 27 +/- 2 milliOD/min)
[7] = Cytotoxicity against human Renal 1983 cells; format: functional, cell-based
MCF7 [8] = test: Antiproliferative activity against human MCF7 cells after 6 days by MTT assay; format: functional, cell-based; details: MCF7, 144 h
Method in brief: (§3)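 Cells seeded overnight at 1500/well, then exposed to a range of concentrations for 6 d; viability by MTT (570 nm, background-subtracted, normalised to untreated control = 100%); EC50 from sigmoidal dose-response fit by non-linear least squares; mean ± SEM of at least 8 independent observations. MCF-7 in MEMα + 10% FBS; NCI/AdrRES in DMEM + 10% FCS with periodic 3 µM doxorubicin selection.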

NCI/ADR-RES [9] = test: Antiproliferative activity against human NCI/ADR-RES cells after 6 days by MTT assay; format: functional, cell-based; details: 144 h; method in brief: as §3
MCF7 [10] = test: Effect on calcein-AM accumulation in human wild type MCF7 cells at 1 uM by fluorescence assay; format: functional, cell-based
Method in brief: (§4)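 Cells seeded at 2 × 10^3/well and grown 2 d, washed and placed in HBSS; test compound added at 2X in HBSS with DMSO ≤1% final, then calcein-AM at 1 µM final; intracellular fluorescence followed over time, rate taken as slope from linear regression.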

[11] = Absolute oral bioavailability in human at 150 mg; format: ADME, organism-based; details: in vivo
NCI/ADR-RES [12] = test: Inhibition of P-gp in human NCI/ADR-RES cells assessed as rate of calcein-AM accumulation at 1 uM by fluorescence assay; format: cell-based; method in brief: as §4
Homo sapiens [13] = organism: Homo sapiens; test: Ratio of nicardipine activity to test compound activity for inhibition of P-gp in human NCI/ADR-RES cells assessed as rate of calcein-AM accumulation; format: cell-based
Method in brief: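 Rate of calcein accumulation in NCI/AdrRES cells (1 µM calcein-AM in HBSS, fluorescence versus time, slope by linear regression) with the P-gp modulator nicardipine, compared to the rate with test compound.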

Homo sapiens [14] = organism: Homo sapiens; test: Binding affinity to recombinant P-gp cys-less mutant (unknown origin) in proteoliposomes assessed as increase in ATP hydrolysis rate at 10^-9 to 10^-4 M after 40 mins by colorimetric assay relative to basal control; method in brief: as §2
HeLa = test: Cytotoxicity against human HeLa cells; format: functional, cell-based
MCF7 [15] = test: Cytotoxicity against human MCF7 cells; format: functional, cell-based
[16] = Terminal half life in human; format: ADME, organism-based; details: in vivo, read-out: beta t1/2 (converted)
MCF7 [17] = test: Cell cycle arrest in human MCF7 cells assessed as increase in accumulation at G2/M phase at 100 nM after 18 hrs by Hoechst 33342 staining based FACS analysis relative to control; format: functional; method in brief: as §1
PANC-1 [18] = test: Cell cycle arrest in human PANC1 cells assessed as increase in accumulation at G2/M phase at 100 nM after 18 hrs by Hoechst 33342 staining based FACS analysis relative to control; format: functional; method in brief: as §1
PANC-1 [19] = test: Cell cycle arrest in human PANC1 cells assessed as accumulation at G1 phase at 100 nM after 18 hrs by Hoechst 33342 staining based FACS analysis (reference value: 70.7%); format: functional
PANC-1 [20] = test: Cell cycle arrest in human PANC1 cells assessed as accumulation at S phase at 100 nM after 18 hrs by Hoechst 33342 staining based FACS analysis (reference value: 11.1%); format: functional
PANC-1 [21] = test: Cell cycle arrest in human PANC1 cells assessed as accumulation at G2/M phase at 100 nM after 18 hrs by Hoechst 33342 staining based FACS analysis (reference value: 13.7%); format: functional
[22] = Ratio of IC50 for human NCI/ADR-RES cells to IC50 for human MCF7 cells; format: functional
Method in brief: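 IC50 in doxorubicin-selected P-gp-expressing NCI/AdrRES cells divided by IC50 in parental MCF-7, each from 6 d MTT viability dose-response curves fitted by non-linear regression.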

Work on `COc1ccc(C2c3c(c(Br)c4c(c3OC)OCO4)CCN2C)cc1OC` (stereo unspecified) yielded an Activity (MCF7 [1]) of 20% and an Activity (PANC-1 [2]) of 8%.

`COc1ccc(CC2c3c(c(Br)c4c(c3OC)OCO4)CCN2C)cc1OC` (stereo unspecified) gave an Activity (MCF7 [1]) of 19% and an Activity (PANC-1 [2]) of 0%.

`CCNC(=O)N1CCc2c(Br)c3c(c(OC)c2C1Cc1ccc(OC)c(OC)c1)OCO3` (stereo unspecified) gave an Activity (MCF7 [1]) of 12% and an Activity (PANC-1 [2]) of -10%.

Work on `COc1ccc2c(c1OC)C(=O)O[C@@H]2[C@H]1c2c(cc3c(c2OC)OCO3)CCN1C` [NOSCAPINE] yielded an EC50 [3] of 69.7 µM, an Activity (MCF7 [1]) of 2% and an Activity (PANC-1 [2]) of 16%. For the same compound, the Activity (PANC-1 [4]) was 69.3%, the Activity (PANC-1 [5]) was 10.8% and the Activity (PANC-1 [6]) was 16.1%. For the same compound, the Vmax (milli optical density/minute) (Sus scrofa) was 20, the IC50 [7] was 39 µM and the IC50 (MCF7 [8]) was 18.8 µM. For the same compound, the IC50 (NCI/ADR-RES [9]) was 17.4 µM, the Activity (MCF7 [10]) was “inactive” and the bioavailability [11] was 30%. The Activity (NCI/ADR-RES [12]) was 26.7 RFU/min, the Ratio (Homo sapiens [13]) was 4 and the fold change (FC) (Homo sapiens [14]) was 17.6. For the same compound, the IC50 (HeLa) was 25 µM, the IC50 (MCF7 [15]) was 42 µM and the half-life [16] was 270 min.

Compound `COc1cc(CC2c3c(c(Br)c4c(c3OC)OCO4)CCN2C)cc(OC)c1OC` (stereo unspecified) has an Activity (MCF7 [1]) of -8% and an Activity (PANC-1 [2]) of -1%.

For `CCNC(=O)N1CCc2c(Br)c3c(c(OC)c2C1c1ccc(OC)cc1)OCO3` (stereo unspecified), the Activity (MCF7 [1]) was 18% and the Activity (PANC-1 [2]) was 21%.

`CC[C@]1(O)C[C@H]2CN(CCc3c([nH]c4ccccc34)[C@@](C(=O)OC)(c3cc4c(cc3OC)N(C=O)[C@H]3[C@@](O)(C(=O)OC)[C@H](OC(C)=O)[C@]5(CC)C=CCN6CC[C@]43[C@@H]65)C2)C1` [VINCRISTINE] gave an Activity (MCF7 [17]) of 283%, an Activity (PANC-1 [18]) of 265% and an Activity (PANC-1 [19]) of 21.2%. The Activity (PANC-1 [20]) was 9.7% and the Activity (PANC-1 [21]) was 64.1%.

Work on `CCNC(=O)N1CCc2c(Br)c3c(c(OC)c2C1Cc1cc(OC)c(OC)c(OC)c1)OCO3` (stereo unspecified) yielded an Activity (MCF7 [1]) of 5% and an Activity (PANC-1 [2]) of -4%.

With `CCNC(=O)N1CCc2c(Br)c3c(c(OC)c2C1c1ccc(OC)c(OC)c1)OCO3` (stereo unspecified) the Activity (MCF7 [1]) was -6% and the Activity (PANC-1 [2]) was 11%.

For `CC[C@]1(O)C[C@@H]2CN(CCc3c([nH]c4ccccc34)[C@@](C(=O)OC)(c3cc4c(cc3OC)N(C)[C@H]3[C@@](O)(C(=O)OC)[C@H](OC(C)=O)[C@]5(CC)C=CCN6CC[C@]43[C@@H]65)C2)C1` [VINBLASTINE], the IC50 (MCF7 [8]) was 0.00036 µM, the IC50 (NCI/ADR-RES [9]) was 0.096 µM and the “Ratio IC50” value [22] was 267.

In the case of `COc1c2c(c(Br)c3c1C(c1ccccc1)N(C)CC3)OCO2` (stereo unspecified), the Activity (MCF7 [1]) is reported as 18% and the Activity (PANC-1 [2]) is reported as -7%.

For `CCNC(=O)N1CCc2c(Br)c3c(c(OC)c2C1Cc1ccccc1)OCO3` (stereo unspecified), the Activity (MCF7 [1]) was 1% and the Activity (PANC-1 [2]) was -8%.

In the case of `COc1ccc(C2c3c(c(Br)c4c(c3OC)OCO4)CCN2C)cc1` (stereo unspecified), the Activity (MCF7 [1]) is reported as 23% and the Activity (PANC-1 [2]) is reported as 26%.
